Experimental data taken from ChEMBL document CHEMBL1269001, “Design, synthesis and biological evaluation of quinoline amide derivatives as novel VEGFR-2 inhibitors” (Bioorg Med Chem Lett, 2010).

Tests used:
[1] = molecular target: Vascular endothelial growth factor receptor 2 (Homo sapiens, UniProt P35968); assay: Inhibition of VEGFR2
HUVEC [2] = assay: Inhibition of […]-induced proliferation in HUVEC cells assessed as BrdU incorporation by ELISA; assay type: functional, cell-based; details: Homo sapiens
Procedure, shortened: (§1)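 HUVEC were seeded in 5% FBS medium on type 1 collagen-coated plates and incubated overnight at 37 °C, 5% CO₂. The medium was replaced with inhibitor at various concentrations in serum-free medium. Cells were incubated a further 72 h, with BrdU added during the last 18–24 h. Incorporation was read by ELISA.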

HUVEC [3] = assay: Inhibition of VEGF-induced proliferation in HUVEC cells assessed as BrdU incorporation by ELISA; assay type: functional, cell-based; details: Homo sapiens; procedure, shortened: as §1

Vascular endothelial growth factor receptor 2, sequence (P35968 whole entry): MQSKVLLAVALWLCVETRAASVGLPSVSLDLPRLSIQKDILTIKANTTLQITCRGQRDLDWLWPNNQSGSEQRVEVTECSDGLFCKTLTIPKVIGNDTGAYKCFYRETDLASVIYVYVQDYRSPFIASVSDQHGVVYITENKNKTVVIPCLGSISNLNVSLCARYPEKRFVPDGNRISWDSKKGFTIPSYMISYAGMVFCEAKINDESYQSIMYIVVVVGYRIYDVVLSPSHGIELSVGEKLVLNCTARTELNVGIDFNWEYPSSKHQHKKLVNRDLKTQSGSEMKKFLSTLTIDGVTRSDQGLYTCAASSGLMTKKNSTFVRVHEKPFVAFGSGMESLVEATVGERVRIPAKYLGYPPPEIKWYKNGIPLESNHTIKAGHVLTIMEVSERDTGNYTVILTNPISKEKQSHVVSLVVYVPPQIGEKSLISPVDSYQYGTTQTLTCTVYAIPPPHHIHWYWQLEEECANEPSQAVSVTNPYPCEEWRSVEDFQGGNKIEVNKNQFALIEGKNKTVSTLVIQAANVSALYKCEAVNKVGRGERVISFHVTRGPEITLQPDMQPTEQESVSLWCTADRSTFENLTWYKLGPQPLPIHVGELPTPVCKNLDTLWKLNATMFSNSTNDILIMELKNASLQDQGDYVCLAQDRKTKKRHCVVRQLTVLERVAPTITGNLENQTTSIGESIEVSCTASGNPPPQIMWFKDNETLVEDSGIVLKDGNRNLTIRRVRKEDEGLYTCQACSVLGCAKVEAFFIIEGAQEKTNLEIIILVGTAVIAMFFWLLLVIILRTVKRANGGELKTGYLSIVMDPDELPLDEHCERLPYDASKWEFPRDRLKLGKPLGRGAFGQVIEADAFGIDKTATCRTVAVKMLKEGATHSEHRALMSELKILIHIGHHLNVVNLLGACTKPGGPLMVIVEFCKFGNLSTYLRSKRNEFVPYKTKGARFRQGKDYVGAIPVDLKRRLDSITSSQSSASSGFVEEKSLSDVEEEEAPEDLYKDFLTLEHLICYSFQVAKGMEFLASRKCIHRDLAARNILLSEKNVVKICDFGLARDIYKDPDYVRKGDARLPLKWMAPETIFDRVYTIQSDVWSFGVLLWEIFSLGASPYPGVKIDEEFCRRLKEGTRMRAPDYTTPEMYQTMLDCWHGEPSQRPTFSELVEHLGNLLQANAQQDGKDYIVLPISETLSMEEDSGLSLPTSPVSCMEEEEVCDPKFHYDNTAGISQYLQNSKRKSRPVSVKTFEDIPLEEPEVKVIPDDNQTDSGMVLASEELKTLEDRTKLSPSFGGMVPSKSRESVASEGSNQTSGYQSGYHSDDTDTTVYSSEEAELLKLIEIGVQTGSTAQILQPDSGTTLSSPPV

SMILES	IC50 [1]	IC50 (HUVEC [2])	IC50 (HUVEC [3])
O=C(Nc1cccc2cccnc12)c1ccccc1	135 nM	1160 nM	72.4 nM
O=C(Nc1cccc2cccnc12)c1ccc(Cl)cc1	125 nM	220 nM	15.2 nM
O=C(Nc1cccc2cccnc12)c1ccccc1Cl	23.6 nM	1150 nM	123 nM
O=C(Nc1cccc2cccnc12)c1ccc(Cl)nc1	84.9 nM	560 nM	141 nM
O=C(Nc1cccc2cccnc12)c1cncc(Br)c1	209 nM	346 nM	211 nM
O=C(Nc1cnc2ccccc2c1)c1ccccc1	107 nM	68 nM	78.9 nM
O=C(Nc1cnc2ccccc2c1)c1cncc(Br)c1	88.5 nM	1140 nM	59.5 nM
O=C(Nc1cccc2cccnc12)c1ccc([N+](=O)[O-])cc1	113 nM	450 nM	46.7 nM
O=C(Nc1cccc2cccnc12)c1cccc([N+](=O)[O-])c1	16.5 nM	210 nM	15.8 nM
O=C(Nc1cccc2cccnc12)c1cc(Cl)ccc1O	3.8 nM	110 nM	5.5 nM
Cc1ccc(C(=O)Nc2cccc3cccnc23)c(O)c1	9.6 nM	45 nM	19.8 nM
Cc1cccc(C(=O)Nc2cccc3cccnc23)c1O	26.5 nM	1140 nM	26.3 nM
O=C(Nc1cccc2cccnc12)c1cc(Br)cnc1O	5.5 nM	560 nM	12.9 nM
Cc1cnc(O)c(C(=O)Nc2cccc3cccnc23)c1	13.5 nM	1150 nM	13.6 nM
Cc1cccc(C(=O)Nc2cnc3ccccc3c2)c1Br	28.4 nM	660 nM	11.6 nM
Cc1cc(Cl)cc(C(=O)Nc2cnc3ccccc3c2)c1	326 nM	560 nM	76.3 nM
O=C(Nc1cnc2ccccc2c1)c1cc(Br)cc(Br)c1O	32.4 nM	240 nM	18.9 nM
O=C(Nc1cnc2ccccc2c1)c1cccc(Cl)c1O	72.8 nM	340 nM	28.4 nM
Cc1cc(Br)cc(C(=O)Nc2cnc3ccccc3c2)c1O	12.4 nM	470 nM	18.9 nM
O=C(Nc1cnc2ccccc2c1)c1cc(Cl)cnc1Br	23.4 nM	1240 nM	58.9 nM
Cc1cnc(Cl)c(C(=O)Nc2cnc3ccccc3c2)c1	102 nM	885 nM	77.6 nM
Cc1cc(Br)cc(C(=O)Nc2cnc3ccccc3c2)c1	113 nM	720 nM	89.6 nM
O=C(Nc1cnc2ccccc2c1)c1cc(Cl)c(O)nc1O	32.7 nM	460 nM	14.5 nM
Cc1cccc(C(=O)Nc2cnc3ccccc3c2)c1O	25.5 nM	780 nM	35.7 nM
